In brackets after ≈: the same amount, converted by molar mass.
Tests used:
Mus musculus [1] = test: ED50 value was measured by sc administration against streptococcus pyogenes infection in mice (in vivo, in experiment 1); type: functional
Summary of the method: (§1)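 Infected mice were dosed orally or subcutaneously at 1 and 5 h postinfection, 0.25 mL of antibiotic solution in 10% aqueous ethanol per dose. Tartaric acid was added where needed for solubility. Several dose concentrations were tested to give the ED50.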

Mus musculus [2] = test: ED50 value was measured by sc administration against staphylococcus aureus infection in mice (in vivo, in experiment 3); type: functional; conditions: Mus musculus, sc; read-out: ED50
[3] = tested on: Staphylococcus epidermidis; test: microbe, parasite or virus in culture; type: functional
Mus musculus [4] = test: ED50 value was measured by sc administration against streptococcus pneumoniae infection in mice (in vivo, in experiment 1); type: functional; summary of the method: as §1
Rattus norvegicus [5] = test: Plasma concentration in rats was determined by oral administration, 20 mg/kg at 40 min; type: functional, organism-based; parameters: dose 20 mg/kg
Summary of the method: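 Peripheral plasma antibiotic levels in rats given 20 mg/kg orally or subcutaneously. Plasma was sampled at timed points after dosing. Levels were measured by microbiological agar assay with Micrococcus luteus seeded in Antibiotic Media 1, reading zone sizes, and were calculated from a standard curve for the appropriate compound. Each value is the average of three rats per time point, in μg/mL.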

Rattus norvegicus [6] = species on record: Rattus norvegicus; test: Fluid concentration in liver tissue was determined in rats at 0.5 h; type: functional
Summary of the method: (§2)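 Rats were gavaged at 20 mg/kg and tissues sampled 0.5–6 h after dosing. Drug was assayed microbiologically with Micrococcus luteus seeded in Antibiotic Media 1. Zone sizes were read against each compound's own standard curve. Values are the mean of three rats per time point, in μg/g.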

Mus musculus [7] = test: Plasma concentration in mice was determined by subcutaneous administration, 20 mg/kg at 5 min; type: functional, organism-based; parameters: dose 20 mg/kg
Summary of the method: (§3)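 Mice given 20 mg/kg orally or subcutaneously; peripheral plasma sampled at 5, 20 and 40 min and at 1, 2 and 4 h after dosing. Microbiological assay used Micrococcus luteus seeded in Antibiotic Medium 1, with zone sizes converted by the compound's own standard curve. Each value is the average of five mice per time point.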

Streptococcus pneumoniae [8] = test: MIC value measured against streptococcus pneumoniae Park1; type: functional
Streptococcus pneumoniae [9] = test: Effective dose against mice infected with streptococcus pneumoniae after peroral administration (in vivo); type: functional; conditions: in Mus musculus, po
Rattus norvegicus [10] = species on record: Rattus norvegicus; test: Fluid concentration in urine was determined in rats at 0.5 hr; type: functional
Summary of the method: (§4)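 Rats dosed by gavage at 20 mg/kg; lung, liver, kidney, urine and serum sampled at 0.5, 1, 2, 4 and 6 h after dosing. Antibiotic measured by microbiological assay with Micrococcus luteus seeded in Antibiotic Medium 1. Zone sizes were read against the standard curve for the same compound. Each value is the average of three rats per time point.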

Rattus norvegicus [11] = species on record: Rattus norvegicus
Mus musculus [12] = test: ED50 value was measured by po administration against streptococcus pyogenes infection in mice (in vivo, in experiment 1); type: functional; summary of the method: as §1
Rattus norvegicus [13] = species on record: Rattus norvegicus; test: Fluid concentration in urine was determined in rats at 2 hr; type: functional; summary of the method: as §4
Rattus norvegicus [14] = species on record: Rattus norvegicus; test: Fluid concentration in lung tissue was determined in rats at 0.5 h; type: functional; summary of the method: as §4
Rattus norvegicus [15] = species on record: Rattus norvegicus; test: Fluid concentration in lung tissue was determined in rats at 2 h; type: functional; summary of the method: as §4
Mus musculus [16] = test: Plasma concentration in mice was determined by subcutaneous administration, 20 mg/kg at 4 hr; type: functional, organism-based; parameters: dose 20 mg/kg; summary of the method: as §3
Mus musculus [17] = test: Plasma concentration in mice was determined by subcutaneous administration, 20 mg/kg at 2 hr; type: functional, organism-based; parameters: dose 20 mg/kg; summary of the method: as §3
Mus musculus [18] = test: Plasma concentration in mice was determined by subcutaneous administration, 20 mg/kg at 1 hr; type: functional, organism-based; parameters: dose 20 mg/kg; summary of the method: as §3
Rattus norvegicus [19] = species on record: Rattus norvegicus; test: Fluid concentration in liver tissue was determined in rats at 1 h; type: functional; summary of the method: as §4
Mus musculus [20] = species on record: Mus musculus
Mus musculus [21] = test: ED50 value was measured by sc administration against staphylococcus aureus infection in mice (in vivo, in experiment 1); type: functional; summary of the method: as §1
Rattus norvegicus [22] = species on record: Rattus norvegicus; test: Fluid concentration in lung tissue was determined in rats at 4 h; type: functional; summary of the method: as §4
Rattus norvegicus [23] = species on record: Rattus norvegicus; test: Fluid concentration in kidney tissue was determined in rats at 6 hr; type: functional; summary of the method: as §2
Mus musculus [24] = test: ED50 value was measured by po administration against streptococcus pneumoniae infection in mice (in vivo, in experiment 3); type: functional; conditions: Mus musculus, po; read-out: ED50
Rattus norvegicus [25] = species on record: Rattus norvegicus; test: Fluid concentration in kidney tissue was determined in rats at 0.5 hr; type: functional; summary of the method: as §2
Streptococcus pyogenes [26] = test: Effective dose against mice infected with streptococcus pyogenes after peroral administration (in vivo); type: functional; conditions: in Mus musculus, po
Rattus norvegicus [27] = species on record: Rattus norvegicus; remark: listed apart in the source
Mus musculus [28] = test: ED50 value was measured by sc administration against streptococcus pneumoniae infection in mice (in vivo, in experiment 3); type: functional; conditions: Mus musculus, sc; read-out: ED50
Haemophilus influenzae = test: MIC value was measured against haemophilus influenzae CL; type: functional
Rattus norvegicus [29] = species on record: Rattus norvegicus; test: Fluid concentration in lung tissue was determined in rats at 6 h; type: functional; summary of the method: as §4
Staphylococcus aureus [30] = test: MIC value measured against staphylococcus aureus X1; type: functional
Rattus norvegicus [31] = species on record: Rattus norvegicus; test: Fluid concentration in lung tissue was determined in rats at 1 h; type: functional; summary of the method: as §4
Mus musculus [32] = test: ED50 value was measured by po administration against streptococcus pneumoniae infection in mice (in vivo, in experiment 1); type: functional; summary of the method: as §1
Staphylococcus aureus [33] = test: Effective dose against mice infected with Staphylococcus aureus after peroral administration (in vivo); type: functional; conditions: in Mus musculus, po
Mus musculus [34] = test: Plasma concentration in mice was determined by subcutaneous administration, 20 mg/kg at 20 min; type: functional, organism-based; parameters: dose 20 mg/kg; summary of the method: as §3
Mus musculus [35] = test: ED50 value was measured by po administration against staphylococcus aureus infection in mice (in vivo, in experiment 3); type: functional; conditions: Mus musculus, po; read-out: ED50
Mus musculus [36] = test: ED50 value was measured by po administration against streptococcus pyogenes infection in mice (in vivo, in experiment 3); type: functional; conditions: Mus musculus, po; read-out: ED50
Mus musculus [37] = test: ED50 value was measured by po administration against staphylococcus aureus infection in mice (in vivo, in experiment 1); type: functional; summary of the method: as §1
Mus musculus [38] = test: Plasma concentration in mice was determined by subcutaneous administration, 20 mg/kg at 40 min; type: functional, organism-based; parameters: dose 20 mg/kg; summary of the method: as §3
Rattus norvegicus [39] = species on record: Rattus norvegicus; test: Fluid concentration in urine was determined in rats at 4 hr; type: functional; summary of the method: as §4
Rattus norvegicus [40] = species on record: Rattus norvegicus; test: Fluid concentration in urine was determined in rats at 6 hr; type: functional; summary of the method: as §4
Streptococcus pyogenes [41] = test: MIC value measured against streptococcus pyogenes C203; type: functional

CC[C@H]1OC(=O)[C@H](C)[C@@H](O[C@H]2C[C@@](C)(OC)[C@@H](O)[C@H](C)O2)[C@H](C)[C@@H](O[C@@H]2O[C@H](C)C[C@H](N(C)C)[C@H]2O)[C@](C)(O)C[C@@H](C)C(=O)[C@H](C)[C@@H](O)[C@]1(C)O [ERYTHROMYCIN]
ED50 (Mus musculus [1]): 2.5 mg/kg
ED50 (Mus musculus [2]): 4.1 mg/kg
MIC [3]: 0.06 µg/mL (≈ 0.0818 µM)
ED50 (Mus musculus [4]): 2.7 mg/kg
Plasma concentration (Rattus norvegicus [5]): 0.11 µg/mL
Activity (Rattus norvegicus [6]): 0.15 µg/mL
Plasma concentration (Mus musculus [7]): 5.84 µg/mL
MIC (Streptococcus pneumoniae [8]): 0.008 µg/mL (≈ 0.0109 µM)
ED50 (Streptococcus pneumoniae [9]): 44 mg/kg
Activity (Rattus norvegicus [10]): 7.5 µg/mL
Plasma concentration (Rattus norvegicus [11]): 0.11 µg/mL
ED50 (Mus musculus [12]): 18 mg/kg
Activity (Rattus norvegicus [13]): 2.5 µg/mL
Activity (Rattus norvegicus [14]): 1 µg/mL
Activity (Rattus norvegicus [15]): 0.04 µg/mL
Plasma concentration (Mus musculus [16]): 0 µg/mL
Plasma concentration (Mus musculus [17]): 0.01 µg/mL
Plasma concentration (Mus musculus [18]): 4.26 µg/mL
Activity (Rattus norvegicus [19]): 0.03 µg/mL
Plasma concentration (Mus musculus [20]): 0.1 µg/mL
ED50 (Mus musculus [21]): 1.6 mg/kg
Activity (Rattus norvegicus [22]): 0.03 µg/mL
Activity (Rattus norvegicus [23]): 0 µg/mL
ED50 (Mus musculus [24]): > 100 mg/kg
Activity (Rattus norvegicus [25]): 0.17 µg/mL
ED50 (Streptococcus pyogenes [26]): 21 mg/kg
Plasma concentration (Rattus norvegicus [27]): 0.48 µg/mL
ED50 (Mus musculus [28]): 3.5 mg/kg
MIC (Haemophilus influenzae): 1 µg/mL (≈ 1.36 µM)
Activity (Rattus norvegicus [29]): 0.04 µg/mL
MIC (Staphylococcus aureus [30]): 0.12 µg/mL (≈ 0.164 µM)
Activity (Rattus norvegicus [31]): 0.4 µg/mL
ED50 (Mus musculus [32]): 14 mg/kg
ED50 (Staphylococcus aureus [33]): 41 mg/kg
Plasma concentration (Mus musculus [34]): 5.96 µg/mL
ED50 (Mus musculus [35]): 71 mg/kg
ED50 (Mus musculus [36]): 12 mg/kg
ED50 (Mus musculus [37]): 15 mg/kg
Plasma concentration (Mus musculus [38]): 4.36 µg/mL
Activity (Rattus norvegicus [39]): 8.8 µg/mL
Activity (Rattus norvegicus [40]): 0.35 µg/mL
MIC (Streptococcus pyogenes [41]): 0.015 µg/mL (≈ 0.0204 µM)
